Assay results reported in ChEMBL document CHEMBL3112410, “Reaction intermediate analogues as bisubstrate inhibitors of pantothenate synthetase” (Bioorg Med Chem, 2014).
pKi: −log10 of the molar value. Calls of active or inactive are those of the source. The calls are words filed in the database; no cut-off is given here.

Experiments:
[1] = system: Mycobacterium tuberculosis; test: Antimycobacterial activity against PanC deficient Mycobacterium tuberculosis H37RvMA assessed as growth inhibition up to 2 mM after 7 to 14 days; assay type: functional
Procedure, shortened: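 panC conditional knockdown (<5% wild-type PanC) grown to OD600 ~0.2 in 7H9 with Hyg 50 μg/mL, Km 25 μg/mL, Gm 5 μg/mL, diluted 500-fold. 2-fold serial dilutions from 4 mM starting concentration in 7H9 with half-strength antibiotics, with or without ATc (20 ng/mL) alone or ATc plus pantothenate (50 μg/mL). 37 °C, growth scored visually at 7, 10, 14 days.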

[2] = system: Mycobacterium tuberculosis; test: Antimycobacterial activity against wild type Mycobacterium tuberculosis H37RvMA assessed as growth inhibition up to 250 uM after 7 to 14 days; assay type: functional
Procedure, shortened: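 H37RvMA grown in 7H9 to OD600 ~0.2, diluted 500-fold into wells holding 2-fold serial compound dilutions (starting concentration 4 mM) in 7H9. Incubated at 37 °C. Growth was read by eye on days 7, 10 and 14.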

Pantothenate synthetase = biological target: T1, Pantothenate synthetase (Mycobacterium tuberculosis, UniProt P9WIL5); test: Competitive inhibition of Mycobacterium tuberculosis recombinant PanC expressed in Escherichia coli BL21 (DE3) using pantoic acid and ATP as substrate by Michaelis-Menten equation analysis
T1 sequence (P9WIL5 whole entry): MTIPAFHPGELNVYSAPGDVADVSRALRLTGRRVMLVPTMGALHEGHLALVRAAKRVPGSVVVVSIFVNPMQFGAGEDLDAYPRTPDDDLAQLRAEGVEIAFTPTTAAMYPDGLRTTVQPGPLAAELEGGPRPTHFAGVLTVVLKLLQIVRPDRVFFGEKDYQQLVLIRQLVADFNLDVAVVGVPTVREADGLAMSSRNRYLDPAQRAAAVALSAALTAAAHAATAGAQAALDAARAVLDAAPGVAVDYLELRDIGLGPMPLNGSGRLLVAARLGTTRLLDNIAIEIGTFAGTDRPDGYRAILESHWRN
Procedure, shortened: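 N-terminal His6 PanC (pET28b, BL21(DE3), Ni-NTA purified), 400 nM. Continuous MesG pyrophosphate-coupled assay with pyrophosphatase and purine nucleoside phosphorylase, A360, 25 °C. Buffer 100 mM HEPES pH 8.0, 10 mM MgCl2, up to 5% DMSO. Pantoic acid varied 50–300 μM at 2.6 mM ATP, 2.4 mM β-alanine, several fixed inhibitor levels, PanC-initiated. Initial rates fit to the competitive equation for Ki.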

Row | SMILES | growth inhibition (GI) [1] | growth inhibition (GI) [2] | pKi (Pantothenate synthetase)
1 | CC(C)(C)[C@@H](O)C(=O)NS(=O)(=O)OC[C@H]1O[C@@H](n2cnc3c(N)ncnc32)[C@H](O)[C@@H]1O | inactive | inactive | 6.57
2 | CC(C)(CO)[C@@H](O)CNS(=O)(=O)NC[C@H]1O[C@@H](n2cnc3c(N)ncnc32)[C@H](O)[C@@H]1O | inactive | inactive | 5.46
3 | CC(C)(C)[C@@H](O)C(=O)NS(=O)(=O)OC[C@H]1O[C@@H](n2cnc3c(N)ncnc32)[C@@H](O)[C@@H]1O | inactive | inactive | 5.76
4 | CC(C)(C)[C@@H](O)C(=O)NS(=O)(=O)OC[C@H]1C[C@@H](n2cnc3c(N)ncnc32)[C@H](O)[C@@H]1O | inactive | inactive | 6.06
5 | CC(C)(C)[C@@H](O)C(=O)NS(=O)(=O)OC[C@H]1O[C@@H](n2cnc3c(N)ncnc32)[C@H](F)[C@@H]1O | inactive | inactive | 6.00
